Bioassay records: PubChem BioAssay, several laboratories
Only some compounds are listed: those with a hit (about 2.5% of all), similar ones and a draw of the others.
T cell modulator – modulators of CD8 T cell-vesicle binding, primary screen, mouse 2C CD8+ T cells, flow cytometry; 2C CD8+ T cell-vesicle binding; hits give low values; response (vesicle binding), % at 7 µM; hit rate 0.068% among 330,000; AID 2052, 2009;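 active = response, share of CD8 T cells binding vesicles, and their 90th percentile fluorescence all below set limits, cut at about 80% in these data, passing the limit was not always enough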;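 also: values below 100% mean blocked vesicle binding to the CD8+ T cells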
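Read-out – percent CD8+ FL2 mean versus row control · System – murine 2C transgenic CD8+ T lymphocytes · Times – 1.5 h cell–vesicle binding at 37 °C, then 20 min icy labelling · Control set – naked vesicles low, QL9 vesicles with vehicle high · Detection – cytometric PE anti-B7-1 and Alexa647 anti-CD8 signals after 1% paraformaldehyde fixation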
MEKK3 PB1 HTS – modulators of MEKK3-MEK5 PB1 binding, primary screen, biochemical, wildtype MEKK3, multiplex bead flow cytometry, Alexa488-MEK5 | Mitogen-activated protein kinase kinase kinase 3 (Homo sapiens), Q99759 | bead-based flow cytometry, Alexa488-MEK5 binding to MEKK3; actives lie on both sides; 0 = blocked by unlabeled MEK5, 100 = vehicle | binding response (% of control), % at 10 µM | hit rate 1.4% among 290,000;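 active = binding response more than 3 SD above or below the average of its plate-row segment, actives on both sides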;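 also: Alexa488 bead fluorescence after subtracting the streptavidin-only scavenger bead signal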
Rce1 inhib – yeast Rce1p protease inhibitors, primary screen, biochemical, fluorescence, cell-free homogeneous; CAAX prenyl protease 2 (Saccharomyces cerevisiae (strain ATCC 204508 / S288c)), Q03530; yeast membranes, quenched prenylated peptide cleavage fluorescence; calls only; hit rate 0.27% among 290,000;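 active = fall in fluorescence gain of 50% or more versus controls, with final raw signal at or below 3038400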;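 also: plate controls were neutral control wells for no effect and wells lacking membranes for full effect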
Target sequence (Q03530 whole entry, looked up): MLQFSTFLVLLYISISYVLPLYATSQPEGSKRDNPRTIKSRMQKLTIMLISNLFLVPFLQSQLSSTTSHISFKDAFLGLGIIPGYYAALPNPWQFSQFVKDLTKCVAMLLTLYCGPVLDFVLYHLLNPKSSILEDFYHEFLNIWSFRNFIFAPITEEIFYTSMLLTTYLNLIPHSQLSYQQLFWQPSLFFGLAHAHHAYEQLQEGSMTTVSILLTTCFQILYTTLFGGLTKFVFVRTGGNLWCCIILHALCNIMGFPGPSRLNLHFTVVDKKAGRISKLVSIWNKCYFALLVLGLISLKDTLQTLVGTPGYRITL
MEKK2mut PB1 HTS – MEK5 binding signal on mutant MEKK2 PB1, primary screen, biochemical, multiplex bead flow cytometry, Alexa488-MEK5. Alexa488-MEK5 binding to MEKK2 mutant. percent response, % at 10 µM. hit rate 0.35% among 290,000. AID 1530, 2009; in the data active = percent response above about 24%, passing the limit was not always enough
UCH37 DUB inh – inhibitors of human UCH37 deubiquitinase, primary screen, biochemical, Ub-AMC cleavage, fluorescence; Ubiquitin carboxyl-terminal hydrolase isozyme L5 (Homo sapiens), Q9Y5K5; purified proteasome/UCH37; inhibition, % (concentration not given with the values); hit rate 0.33% among 330,000;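 active = mean inhibition over replicate wells above about 20%, limit read from the data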;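 also: 0% = compound-free wells with enzyme and 100% = wells lacking proteasome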
Target sequence (Q9Y5K5 whole entry, looked up): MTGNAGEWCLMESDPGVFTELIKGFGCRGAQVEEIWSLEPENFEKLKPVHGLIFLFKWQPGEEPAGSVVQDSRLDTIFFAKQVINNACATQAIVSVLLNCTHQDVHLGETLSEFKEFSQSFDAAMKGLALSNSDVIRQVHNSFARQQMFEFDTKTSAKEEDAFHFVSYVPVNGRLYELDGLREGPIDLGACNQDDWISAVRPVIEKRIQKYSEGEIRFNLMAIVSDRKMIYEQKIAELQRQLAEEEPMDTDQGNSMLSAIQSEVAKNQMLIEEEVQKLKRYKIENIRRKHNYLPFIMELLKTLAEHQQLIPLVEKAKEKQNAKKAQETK
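Reagent: Ub-AMC substrate; assay system: Proteasome-associated human UCH37 deubiquitinase; controls: no-proteasome and no-compound wells; read-out: % inhibition of Ub-AMC cleavage fluorescence; timing: 30 min preincubation with enzyme, 25 min cleavage at room temperature; signal: AMC fluorescence from Ub-AMC cleavage, excitation 355 nm, emission 460 nm; buffer or medium: Tris-HCl pH 7.4 plus ovalbumin, ATP-MgCl2, DTT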
MEKK2wt PB1 HTS – modulators of MEK5 binding to wildtype MEKK2, primary screen, biochemical, multiplex bead flow cytometry, Alexa488-MEK5; Alexa488-MEK5 binding to MEKK2 WT; actives lie on both sides; binding response (% of control), % at 10 µM; hit rate 1.1% among 290,000; Mitogen-activated protein kinase kinase kinase 2 (Homo sapiens), Q9Y2U5; AID 1531, 2009; in the data active = binding response below about 67% or above about 130%
MEKK2wt confirm – modulators of MEK5 binding to wildtype MEKK2, confirmation, biochemical, single concentration, multiplex bead flow cytometry | shares compounds with MEKK3 PB1 HTS | Alexa488-MEK5 binding to MEKK2 WT; actives lie on both sides | binding response (% of control), % at 10 µM | hit rate 2.4% among 5,900 | AID 1892, 2009; in the data active = binding response below about 16% or above about 210%; inactive = in between
MEKK2mut confirm – mutant MEKK2 PB1-MEK5 binding signal retest – biochemical, single concentration, multiplex bead flow cytometry, confirmation | shares compounds with MEKK3 PB1 HTS | Alexa488-MEK5 binding to MEKK2 mutant | percent response, % at 10 µM | hit rate 2% among 5,900; in the data active = percent response mostly above about 71%, no sharp cut-off; inactive = mostly below about 38%;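 also: higher means compound restores mutant binding toward wildtype level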
MEKK3 confirm – MEKK3 wild-type PB1 binding to MEK5, inhibitors, confirmation, biochemical, bead multiplex flow cytometry, single concentration, wildtype; binding response (% of control), % at 10 µM; hit rate 1.8% among 5,900; shares compounds with MEKK3 PB1 HTS; Alexa488-MEK5 binding to MEKK3; hits give low values;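 active = binding response below 72% of control, or above a set upper limit, though filed actives all read lower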;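 also: 100% = DMSO only wells and 0% = binding blocked by excess unlabeled MEK5; lower values mean stronger disruption of MEK5 binding to MEKK3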
Starred values were filed as active, the others as inactive; i = inactive; . = not tested or not shown; [ ] = another dose, or the depositor's remark.

SMILES	T cell modulator	MEKK3 PB1 HTS	Rce1 inhib	MEKK2mut PB1 HTS	UCH37 DUB inh	MEKK2wt PB1 HTS	MEKK2wt confirm	MEKK2mut confirm	MEKK3 confirm
O=C(CSc1nnc(-c2cccs2)n1Cc1ccccc1)NCc1ccc2c(c1)OCO2	291	76*[inhibitor]	i	-9	-2	90	103	1	105
CC(=O)N1CCc2cc(S(=O)(=O)CCC(=O)N3CCc4ccccc4C3)ccc21	864	17*[inhibitor]	i	-12	0	22*[inhibitor]	103	2	103
CC(=NNC(=O)Cn1nc(C)c([N+](=O)[O-])c1C)c1ccc(O)cc1	.	.	.	.	-2	.	.	.	.
COc1cc2c(cc1NC(=O)Nc1cccc(C)c1)oc1ccccc12	300	106	i	30*	-76	150*	6.0*[inhibitor]	41	101
O=C(NN=Cc1ccccn1)c1sc2ccccc2c1Cl	.	.	.	.	6	.	.	.	.
CC(=NNc1ccccc1C)c1cccnc1	.	.	.	.	5	.	.	.	.
CC1=C(C(=O)Nc2ccccc2)C(c2ccc(Cl)cc2)n2c(s/c(=C/c3cccc(OCC(=O)O)c3)c2=O)=N1 (stereo not given)	584	89	i	-28	.	40*[inhibitor]	99	-6	99
CCC1CCCCN1CCCNC(=O)C1CCN(c2ncnc3c2nc2n3CCCCC2)CC1 (stereo not given)	165	97	i	-1	2	100	.	.	.
Cc1ccc(S(=O)(=O)N2CCC(C(=O)OC(C)C(=O)NC3CCCCC3C)CC2)cc1C (stereo not given)	532	.	.	.	-2	.	.	.	.
COc1cccc(C=NNC(=O)CCNc2n[nH]c(=O)[nH]c2=O)c1OC	.	.	.	.	-1	.	.	.	.
COc1ccc(-c2c[n+](CC(=O)N3c4ccccc4Sc4ccccc43)c3n2CCC3)cc1	870	101	i	16	7	123	.	.	.
O=C(NN=Cc1ccccc1)c1ccc2c(c1)OCO2	.	.	.	.	-1	.	.	.	.
CC(=NNC(=O)c1cccc(C)c1)c1cccc(NC(=O)c2ccco2)c1	.	.	.	.	6	.	.	.	.
Oc1ccc(Cl)cc1C=Nc1nccs1	.	.	.	.	5	.	.	.	.
CC(=NNC(=O)CN1CCN(S(=O)(=O)c2ccc(C)cc2)CC1)c1ccc(O)cc1	.	.	.	.	1	.	.	.	.
Cc1ccc(S(=O)(=O)c2cccc(S(=O)(=O)N3CCOCC3)c2)cc1S(=O)(=O)N1CCOCC1	305	2.0*[inhibitor]	.	-15	0	2.0*[inhibitor]	97	-8	95
O=[N+]([O-])c1ccc(-c2nc(Nc3cccc(O)c3)c3ccccc3n2)cc1	.	112	i	19	1	146*	120	4	102
N#CC(=C(O)CN1C(=O)c2ccccc2C1=O)c1nc2ccccc2[nH]1	.	.	.	.	1	.	.	.	.
Cc1cc(C)cc(NC(=O)CSc2nc3c(oc4ccccc43)c(=O)n2-c2ccccc2)c1	289	124	i	0	3	98	.	.	.
Cn1c(=O)c2c(C(=O)O)cc(-c3ccccc3)nc2n(Cc2ccccc2)c1=O	211	97	i	0	-10	99	.	.	.
COc1cc(C)ccc1OCCCOc1cc(C)ccc1Cl	580	106	i	2	1	105	.	.	.
CCCCCc1cc(=O)oc2c(C(CCN3CCCC(C)C3)c3cc(OC)c(OC)c(OC)c3)c(OC)cc(OC)c12 (stereo not given)	247	115	i	29*	-1	163*	203	45	110
COc1ccc(-c2cc(-c3ccc(F)cc3)nc(N3CCN(C)CC3)n2)cc1	274	122	i	39	-22	201*	205	78*	117
NN=C(c1ccccc1)c1cc(Br)ccc1N	.	.	.	.	5	.	.	.	.
Cc1ccc(CN2CCN(CC(=O)NCCCN3CCN(c4ccc(F)cc4)CC3)C2=O)cc1	391	104	.	24*	3	136	133	7	103
SMILES	T cell modulator	MEKK3 PB1 HTS	Rce1 inhib	MEKK2mut PB1 HTS	UCH37 DUB inh	MEKK2wt PB1 HTS	MEKK2wt confirm	MEKK2mut confirm	MEKK3 confirm
CCc1ccc(OCCNc2cc(N3CCNC(C)C3)ccc2[N+](=O)[O-])cc1 (stereo not given)	329	.	.	.	12	.	.	.	.
CCCCCC(=O)N1CC2(CC(c3cccc(NC(=O)CC(c4ccccc4)c4ccccc4)c3)=NO2)C[C@@H]1C(N)=O (stereo not given in full)	0	81*[inhibitor]	i	3	-1	96	98	-11	98
Cc1nn(CC(=O)NCCCN2CCN(Cc3ccccc3)CC2)c(=O)c2cc(-c3ccccc3)nn12	864	103	i	16	2	116	.	.	.
Cc1nn(CC(=O)OCCOc2ccc(Br)cc2)c(C)c1[N+](=O)[O-]	104	50*[inhibitor]	i	-4	6	66	101	1	99
CCOc1cc(C2NN=C(c3ccccc3)S2)ccc1OCc1ccc(F)cc1 (stereo not given)	245	0.0*[inhibitor]	i	-16	-65	0.0*[inhibitor]	97	-7	95
COc1ccc(/C(N)=N/OC(=O)Cc2cccs2)cc1	404	103	i	-2	-1	99	.	.	.
O=C1[C@H]2[C@H]3[C@H](O)[C@H](O)CC(=NOC[C@@H](O)COCc4ccco4)[C@@H]3CC[C@H]2C(=O)N1c1ccc(F)cc1F	.	.	.	.	0	.	.	.	.
FC(F)(F)c1ccc(-c2nnc(-c3ccccn3)c(-c3ccccn3)n2)nc1	244	61*[inhibitor]	i	-37	7	66	106	3	103
C#CCn1cc(C=NNc2nc3ccccc3[nH]2)c2ccccc21	.	.	.	.	-16	.	.	.	.
Cc1cc(Cl)ccc1NC(=O)CCCN1C(=O)CCC1=O	.	102	i	4	0	104	.	.	.
CN(C)c1cccc(C(=O)OCCNC(=O)c2cccc(S(=O)(=O)N3CCOCC3)c2)c1	323	46*[inhibitor]	i	-12	-3	52	104	3	102
